# Reference: ChEMBL document CHEMBL4431374, “Synthesis and Antitubercular Activity of New Benzo[b]thiophenes” (ACS Med Chem Lett, 2016)
# What was measured:
# HeLa = assay: (§1) Cytotoxicity against human HeLa cells assessed as growth inhibition after 72 hrs by MTT assay; format: cell-based; conditions: hela, 72 h
# [1] = as §1; format: cell-based; conditions: HeLa cells
# [2] = tested on: Mycobacterium tuberculosis; assay: Antitubercular activity against dormant Mycobacterium tuberculosis H37Ra ATCC 25177 after 12 days by XTT reduction menadione assay; format: functional; conditions: H37Ra ATCC 25177, 288 h
# How it was run: (§2)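 H37Ra was tested by microdilution in 96-well plates, at 30–0.001 μg/mL in one-third dilutions. Each plate carried a rifampicin and isoniazid dilution series as positive controls. Growth was scored by XTT reduction menadione assay (XRMA) and cross-checked by a final absorbance reading at 600 nm.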
# [3] = (§3) Cytotoxicity against human THP1 cells assessed as growth inhibition after 72 hrs by MTT assay; format: cell-based, THP-1; conditions: THP-1 cells
# THP-1 = assay: as §3; format: cell-based; conditions: thp-1, 72 h
# [4] = tested on: Mycobacterium tuberculosis; assay: Antitubercular activity against dormant Mycobacterium tuberculosis H37Ra ATCC 25177 at 3 to 30 ug/ml after 12 days by XTT reduction menadione assay; format: functional; parameters: scale not given: the % may be the effect or the level left
# PANC-1 = assay: (§4) Cytotoxicity against human PANC1 cells assessed as growth inhibition after 90 hrs by MTT assay; format: cell-based; conditions: panc-1, 90 h
# [5] = as §4; format: cell-based, PANC-1; conditions: PANC-1 cells
# [6] = tested on: Mycobacterium tuberculosis; assay: Antitubercular activity against dormant Mycobacterium tuberculosis H37Ra ATCC 25177 infected in human THP1 cells after 12 days by nitrate reductase assay; format: functional; conditions: H37Ra ATCC 25177, 288 h
# [7] = tested on: Mycobacterium tuberculosis; assay: Antitubercular activity against active Mycobacterium tuberculosis H37Ra ATCC 25177 infected in human THP1 cells after 8 days by nitrate reductase assay; format: functional; conditions: H37Ra ATCC 25177, 192 h
# [8] = tested on: Mycobacterium tuberculosis; assay: Antitubercular activity against active Mycobacterium tuberculosis H37Ra ATCC 25177 after 8 days by XTT reduction menadione assay; format: functional; conditions: H37Ra ATCC 25177, 192 h; how it was run: as §2
# [9] = Selectivity index, ratio of GI50 for human PANC1 cells to MIC90 for active Mycobacterium bovis BCG ATCC 35734; format: toxicity; conditions: PANC-1 cells, read-out: Selectivity Index
# [10] = Selectivity index, ratio of GI50 for human HeLa cells to MIC90 for active Mycobacterium bovis BCG ATCC 35734; format: toxicity; conditions: read-out: Selectivity Index
# [11] = Selectivity index, ratio of GI50 for human PANC1 cells to MIC90 for dormant Mycobacterium bovis BCG ATCC 35734; format: toxicity; conditions: PANC-1 cells, read-out: Selectivity Index
# [12] = Selectivity index, ratio of GI50 for human HeLa cells to MIC90 for dormant Mycobacterium bovis BCG ATCC 35734; format: toxicity; conditions: read-out: Selectivity Index
# [13] = Selectivity index, ratio of GI50 for human THP1 cells to MIC90 for dormant Mycobacterium bovis BCG ATCC 35734; format: toxicity; conditions: THP-1 cells, read-out: Selectivity Index
# [14] = Selectivity index, ratio of GI50 for human THP1 cells to MIC90 for active Mycobacterium bovis BCG ATCC 35734; format: toxicity; conditions: THP-1 cells, read-out: Selectivity Index
# [15] = Selectivity index, ratio of GI50 for human THP1 cells to MIC90 for active Mycobacterium tuberculosis H37Ra ATCC 25177; format: toxicity; conditions: THP-1 cells, read-out: Selectivity Index
# [16] = Selectivity index, ratio of GI50 for human THP1 cells to MIC90 for dormant Mycobacterium tuberculosis H37Ra ATCC 25177; format: toxicity; conditions: THP-1 cells, read-out: Selectivity Index
# [17] = Antioxidant activity assessed as DPPH radical scavenging activity after 30 mins by spectrophotometric method; format: functional
smiles,measurement,setting,value
O=C(CC(=O)c1cc(Cl)ccc1O)c1cc2ccccc2s1,GI90,HeLa,8.24 mg/L
same,GI50 at 72 h,[1],4.42 mg/L
same,MIC90,[2],2.79 mg/L
same,GI50 at 72 h,[3],7.48 mg/L
same,GI90,THP-1,> 30 mg/L
same,Activity,[4],>92%
same,GI90,PANC-1,26.03 mg/L
same,GI50 at 90 h,[5],8.44 mg/L
same,MIC90,[6],0.91 mg/L
same,MIC90,[7],2.83 mg/L
same,MIC90,[8],3.29 mg/L
Cc1ccc2oc(-c3cc4ccccc4s3)cc(=O)c2c1,GI90,HeLa,27.8 mg/L
same,GI50 at 72 h,[1],15.6 mg/L
same,MIC90,[2],30 mg/L
same,GI50 at 72 h,[3],> 100 mg/L
same,GI90,THP-1,> 100 mg/L
same,selectivity ratio,[9],> 20
same,selectivity ratio,[10],> 20
same,selectivity ratio,[11],> 20
same,GI90,PANC-1,29.75 mg/L
same,GI50 at 90 h,[5],12.9 mg/L
same,selectivity ratio,[12],> 20
same,MIC90,[6],2.76 mg/L
same,MIC90,[7],8.39 mg/L
same,selectivity ratio,[13],> 22
same,selectivity ratio,[14],> 22
same,MIC90,[8],28.9 mg/L
O=C(CC(=O)c1cc(Br)ccc1O)c1cc2ccccc2s1,GI90,HeLa,20.28 mg/L
same,GI50 at 72 h,[1],6.75 mg/L
same,MIC90,[2],2.63 mg/L
same,GI50 at 72 h,[3],> 100 mg/L
same,GI90,THP-1,> 100 mg/L
same,Activity,[4],>92%
same,selectivity ratio,[9],> 10
same,selectivity ratio,[11],> 10
same,GI90,PANC-1,> 30 mg/L
same,GI50 at 90 h,[5],18.3 mg/L
same,MIC90,[6],3.91 mg/L
same,MIC90,[7],4.94 mg/L
same,MIC90,[8],2.87 mg/L
Cc1ccc(O)c(C(=O)CC(=O)c2cc3ccccc3s2)c1,GI90,HeLa,> 30 mg/L
same,GI50 at 72 h,[1],7.12 mg/L
same,GI50 at 72 h,[3],> 100 mg/L
same,GI90,THP-1,> 100 mg/L
same,selectivity ratio,[11],> 10
same,GI90,PANC-1,> 30 mg/L
same,GI50 at 90 h,[5],15.8 mg/L
Cc1cc(O)c(C(=O)CC(=O)c2cc3ccccc3s2)cc1Cl,GI90,HeLa,> 100 mg/L
same,GI50 at 72 h,[1],> 100 mg/L
same,GI50 at 72 h,[3],> 100 mg/L
same,GI90,THP-1,> 100 mg/L
same,GI90,PANC-1,> 30 mg/L
same,GI50 at 90 h,[5],20.4 mg/L
same,selectivity ratio,[13],> 22
same,selectivity ratio,[14],> 22
Cc1cc2oc(-c3cc4ccccc4s3)cc(=O)c2cc1Cl,selectivity ratio,[15],> 30
same,selectivity ratio,[16],> 30
same,GI90,HeLa,> 30 mg/L
same,GI50 at 72 h,[1],21.2 mg/L
same,MIC90,[2],24.3 mg/L
same,GI50 at 72 h,[3],> 100 mg/L
same,GI90,THP-1,> 100 mg/L
same,selectivity ratio,[10],> 35
same,GI90,PANC-1,> 100 mg/L
same,GI50 at 90 h,[5],> 100 mg/L
same,selectivity ratio,[12],> 35
same,MIC90,[6],2.18 mg/L
same,MIC90,[7],7.67 mg/L
same,selectivity ratio,[13],> 30
same,selectivity ratio,[14],> 30
same,MIC90,[8],25.4 mg/L
O=C(CC(=O)c1cc(Cl)cc(Cl)c1O)c1cc2ccccc2s1,GI90,HeLa,> 100 mg/L
same,GI50 at 72 h,[1],> 100 mg/L
same,GI50 at 72 h,[3],> 100 mg/L
same,GI90,THP-1,> 100 mg/L
same,selectivity ratio,[11],> 10
same,GI90,PANC-1,> 30 mg/L
same,GI50 at 90 h,[5],26.2 mg/L
O=C(CC(=O)c1ccccc1O)c1cc2ccccc2s1,GI90,HeLa,> 30 mg/L
same,GI50 at 72 h,[1],7.86 mg/L
same,MIC90,[2],2.05 mg/L
same,GI50 at 72 h,[3],> 100 mg/L
same,GI90,THP-1,> 100 mg/L
same,Activity,[4],>92%
same,GI90,PANC-1,> 30 mg/L
same,GI50 at 90 h,[5],7.77 mg/L
same,MIC90,[6],1.82 mg/L
same,MIC90,[7],2.96 mg/L
same,MIC90,[8],25.2 mg/L
Cc1ccc(C(=O)CC(=O)c2cc3ccccc3s2)c(O)c1,EC50,[17],20 mg/L
same,GI90,HeLa,> 30 mg/L
same,GI50 at 72 h,[1],23.1 mg/L
same,MIC90,[2],4.41 mg/L
same,GI50 at 72 h,[3],> 100 mg/L
same,GI90,THP-1,> 100 mg/L
same,Activity,[4],>92%
same,selectivity ratio,[10],> 13
same,GI90,PANC-1,> 30 mg/L
same,GI50 at 90 h,[5],9.24 mg/L
same,selectivity ratio,[12],> 13
same,MIC90,[6],2.61 mg/L
same,MIC90,[7],25.8 mg/L
same,MIC90,[8],5.45 mg/L
NNC(=O)c1ccncc1 [ISONIAZID],MIC90,[2],0.075 mg/L
same,MIC90,[6],0.075 mg/L
same,MIC90,[7],0.05 mg/L
same,MIC90,[8],0.074 mg/L
CC(=O)O[C@H]1C(=O)[C@@]2(C)[C@H]([C@H](OC(=O)c3ccccc3)[C@]3(O)C[C@H](OC(=O)[C@H](O)[C@@H](NC(=O)c4ccccc4)c4ccccc4)C(C)=C1C3(C)C)[C@]1(OC(C)=O)CO[C@@H]1C[C@@H]2O [PACLITAXEL],GI90,HeLa,0.075 mg/L
same,GI50 at 72 h,[1],0.004 mg/L
same,GI50 at 72 h,[3],0.133 mg/L
same,GI90,THP-1,5.81 mg/L
same,GI90,PANC-1,5.715 mg/L
same,GI50 at 90 h,[5],0.127 mg/L
CO[C@H]1/C=C/O[C@@]2(C)Oc3c(C)c(O)c4c(O)c(c(/C=N/N5CCN(C)CC5)c(O)c4c3C2=O)NC(=O)/C(C)=C\C=C\[C@H](C)[C@H](O)[C@@H](C)[C@@H](O)[C@@H](C)[C@H](OC(C)=O)[C@@H]1C [RIFAMPIN],MIC90,[2],0.043 mg/L
same,MIC90,[6],0.8 mg/L
same,MIC90,[7],0.5 mg/L
same,MIC90,[8],0.048 mg/L
